Experimental data: ChEMBL document CHEMBL1156224, “Design, synthesis, and antibiofilm activity of 2-arylimino-3-aryl-thiazolidine-4-ones” (2010)
Values after ≈ are worked out from the molar mass of the structure shown.

Columns and labels:
Type in all cases: functional
[1] = test system: Staphylococcus epidermidis; test: Antibacterial activity against Staphylococcus epidermidis RP62A by broth microdilution method
Procedure, shortened: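 MIC against S. epidermidis RP62A by CLSI broth microdilution run in tubes (tube-dilution).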

[2] = test system: Staphylococcus epidermidis; test: Antibacterial activity against Staphylococcus epidermidis RP62A assessed as colony number after 24 hrs microdilution agar plate method
Procedure, shortened: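 MBC: 100 μl from each tube without visible growth in the MIC assay subcultured onto compound-free Mueller-Hinton agar, 37 °C for 24 h. Endpoint is the lowest concentration giving subcultures with no more than five colonies per plate.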

[3] = test system: Staphylococcus epidermidis; test: Antibacterial activity against Staphylococcus epidermidis RP62A 6 hrs biofilm after 16 hrs by microtiter plate method
Procedure, shortened: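 S. epidermidis RP62A overnight culture diluted 1:10 in TSB (OD600 0.6–0.8), then 1:200 in MH; inoculated into 96-well polystyrene wells, 37 °C for 6 h to form young biofilm. Wells washed four times with sterile PBS, fresh TSB with compound at various concentrations added, further 37 °C for 16 h.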

Row | MIC [1] | Structure (SMILES) | MBC [2] | Activity [3]
1 | > 200 µM | CCc1ccccc1/N=C1\S/C(=C\c2cccc(OCC(=O)OC)c2)C(=O)N1c1ccccc1CC | > 200 µM | >200 µM
2 | > 200 µM | CCc1ccccc1/N=C1\S/C(=C\c2ccc(-c3cccc(C(=O)OC)c3)o2)C(=O)N1c1ccccc1CC | > 200 µM | >200 µM
3 | > 200 µM | COc1cc(/C=C2\S/C(=N\c3ccccc3C)N(c3ccccc3C)C2=O)ccc1O | > 200 µM | >200 µM
4 | > 200 µM | CCc1ccccc1/N=C1\S/C(=C\c2ccc(O)cc2)C(=O)N1c1ccccc1CC | > 200 µM | >200 µM
5 | 50 µM (≈ 24.3 µg/mL) | CCc1ccccc1/N=C1\S/C(=C\c2cccc(OCC(=O)O)c2)C(=O)N1c1ccccc1CC | 100 µM | 100 µM
6 | > 200 µM | Cc1ccccc1/N=C1\S/C(=C\c2ccc(O)cc2)C(=O)N1c1ccccc1C | > 200 µM | >200 µM
7 | > 200 µM | COc1cc(/C=C2\S/C(=N\c3ccccc3C)N(c3ccccc3C)C2=O)ccc1OCC(=O)O | > 200 µM | >200 µM
8 | 50 µM (≈ 24.3 µg/mL) | CCc1ccccc1/N=C1\S/C(=C\c2ccc(OCC(=O)O)cc2)C(=O)N1c1ccccc1CC | 100 µM | 100 µM
9 | 12.5 µM (≈ 6.53 µg/mL) | CCc1ccccc1/N=C1\S/C(=C\c2ccc(-c3cccc(C(=O)O)c3)o2)C(=O)N1c1ccccc1CC | 25 µM | 25 µM
10 | > 200 µM | CCc1ccccc1/N=C1\S/C(=C\c2ccc(OCC(=O)OC)cc2)C(=O)N1c1ccccc1CC | > 200 µM | >200 µM
11 | 50 µM (≈ 25.8 µg/mL) | CCc1ccccc1/N=C1\S/C(=C\c2ccc(OCC(=O)O)c(OC)c2)C(=O)N1c1ccccc1CC | 100 µM | 100 µM
12 | > 200 µM | CCc1ccccc1/N=C1\S/C(=C\c2cccc(O)c2)C(=O)N1c1ccccc1CC | > 200 µM | >200 µM
13 | > 200 µM | Cc1ccccc1/N=C1\S/C(=C\c2ccc(OCC(=O)O)cc2)C(=O)N1c1ccccc1C | > 200 µM | >200 µM

The next lines start with the compound.

Row | Structure (SMILES) | MIC [1] | MBC [2] | Activity [3]
14 | Cc1ccccc1/N=C1\S/C(=C\c2ccc(-c3cccc(C(=O)O)c3)o2)C(=O)N1c1ccccc1C | 12.5 µM (≈ 6.18 µg/mL) | 25 µM | 25 µM
15 | COc1cc(/C=C2\S/C(=N\c3ccccc3)N(c3ccccc3)C2=O)ccc1O | > 200 µM | > 200 µM | >200 µM
16 | CN(C)c1ccc(/C=C2\S/C(=N\c3ccccc3)N(c3ccccc3)C2=O)cc1 | > 200 µM | > 200 µM | >200 µM
17 | COC(=O)c1cccc(-c2ccc(/C=C3\S/C(=N\c4ccc(C)cc4)N(c4ccc(C)cc4)C3=O)o2)c1 | > 200 µM | > 200 µM | >200 µM
18 | COc1cc(/C=C2\S/C(=N\c3ccccc3)N(c3ccccc3)C2=O)ccc1OCC(=O)O | > 200 µM | > 200 µM | >200 µM
19 | COC(=O)COc1ccc(/C=C2\S/C(=N\c3ccccc3C)N(c3ccccc3C)C2=O)cc1OC | > 200 µM | > 200 µM | >200 µM
20 | COc1ccc(/N=C2\S/C(=C\c3ccc(-c4cccc(C(=O)O)c4)o3)C(=O)N2c2ccc(OC)cc2)cc1 | 6.25 µM (≈ 3.29 µg/mL) | 25 µM | 6.25 µM
21 | COC(=O)COc1ccc(/C=C2\S/C(=N\c3ccccc3)N(c3ccccc3)C2=O)cc1OC | > 200 µM | > 200 µM | >200 µM
22 | COC(=O)c1cccc(-c2ccc(/C=C3\S/C(=N\c4ccccc4C)N(c4ccccc4C)C3=O)o2)c1 | > 200 µM | > 200 µM | >200 µM
23 | COC(=O)c1cccc(-c2ccc(/C=C3\S/C(=N\c4ccc(OC)cc4)N(c4ccc(OC)cc4)C3=O)o2)c1 | > 200 µM | > 200 µM | >200 µM
24 | Cc1ccc(/N=C2\S/C(=C\c3ccc(-c4cccc(C(=O)O)c4)o3)C(=O)N2c2ccc(C)cc2)cc1 | 6.25 µM (≈ 3.09 µg/mL) | 25 µM | 12.5 µM
25 | COC(=O)COc1ccc(/C=C2\S/C(=N\c3ccccc3C)N(c3ccccc3C)C2=O)cc1 | > 200 µM | > 200 µM | >200 µM
